Experimental data taken from ChEMBL document CHEMBL2062504, “Diterpenoid alkaloids from the lateral root of Aconitum carmichaelii” (J Nat Prod, 2012).
Activity calls are given as the source filed them. The calls are words filed in the database; no cut-off is given here.

Columns and labels:
MCF7 = assay: Cytotoxicity against human MCF7 cells at 10 uM after 96 hrs by MTT assay; format: functional, cell-based
BGC-823 = assay: Cytotoxicity against human BGC823 cells at 10 uM after 96 hrs by MTT assay; format: functional, cell-based
PC-12 = assay: Neuroprotective activity against serum starvation-induced cell death in rat PC12 cells assessed as cell viability at 10 uM incubated for 24 hrs prior to serum starvation measured after 24 hrs by MTT assay (reference value: 55.1+/-4.2%); format: functional; conditions: read-out: Activity
KETR3 = assay: Cytotoxicity against human Ketr3 cells at 10 uM after 96 hrs by MTT assay; format: functional, cell-based
WB-F344 = assay: Hepatoprotective activity against DL-galactosamine-induced cell death in rat WB-F344 cells at 10 uM incubated for 1 hr prior to DL-galactosamine-challenge measured after 24 hrs by MTT assay; format: functional, cell-based
HCT-8 = assay: Cytotoxicity against human HCT8 cells at 10 uM after 96 hrs by MTT assay; format: functional, cell-based
[1] = tested on: Peritoneal macrophage cell; assay: Antiinflammatory activity in mouse peritoneal macrophages assessed as inhibition of nitric oxide production at 10 uM; format: functional, cell-based
Liver microsomes = assay: Antioxidant activity in rat liver microsome assessed as inhibition of FeSO4-induced lipid peroxidation at 10 uM incubated for 15 mins prior to FeSO4-challenge measured after 15 mins by modified thiobarbituric acid method; format: functional
Bel-7402 = assay: Cytotoxicity against human Bel7402 cells at 10 uM after 96 hrs by MTT assay; format: functional, cell-based
A549 = assay: Cytotoxicity against human A549 cells at 10 uM after 96 hrs by MTT assay; format: functional, cell-based
Mus musculus [2] = assay: Analgesic activity in mouse assessed as reduction in acetic acid-induced writhing at 0.5 mg/kg, ip relative to vehicle-treated control; format: functional; parameters: scale not given: the % may be the effect or the level left; conditions: route intraperitoneal
Method in brief: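 Acetic acid-induced writhing test in mice. Compound given intraperitoneally at 0.5 mg/kg. Analgesia expressed as percent reduction in number of writhes versus blank control.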

Mus musculus [3] = assay: Toxicity in mouse acetic acid writhe model assessed as mortality at 5 mg/kg, ip; format: organism-based; parameters: dose 5 mg/kg, route intraperitoneal; conditions: in vivo
Method in brief: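 Mice given 5 mg/kg ip in the acetic acid-induced writhing test; deaths recorded, alongside percent reduction of writhes versus blank control.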

[4] = Toxicity in ip dosed mouse acetic acid wrtihe model; format: organism-based; conditions: in vivo
Method in brief: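 Acute toxicity in mice dosed intraperitoneally, reported as LD50 in mg/kg.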

Mus musculus [5] = assay: Analgesic activity in mouse assessed as reduction in acetic acid-induced writhing at 5 mg/kg, ip relative to vehicle-treated control; format: functional; parameters: scale not given: the % may be the effect or the level left; conditions: route intraperitoneal
Method in brief: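 Mice dosed ip at 5 mg/kg, then given acetic acid to provoke writhing. Writhes were counted, and the value is the percent reduction in writhes compared with a blank control group, reported as mean ± deviation.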

Compound	Activity (MCF7)	Activity (BGC-823)	viability at 10 µM (PC-12) [%]	Activity (KETR3)	Activity (WB-F344)	Activity (HCT-8)	inhibition [1]	inhibition (Liver microsomes)	Activity (Bel-7402)	Activity (A549)	Activity (Mus musculus [2]) [%]	Activity (Mus musculus [3])	LD50 [4] [mg/kg]	Activity (Mus musculus [5]) [%]
COC[C@]12CN(C)C3[C@@H]4[C@H](OC)[C@H]1[C@@]3([C@@H](OC)C[C@H]2O)[C@@H]1C[C@@]2(O)[C@H](OC(=O)c3ccccc3)[C@@H]1[C@]4(OC(=O)c1ccccc1)[C@@H](O)[C@@H]2OC	inactive	inactive	74.7	inactive	inactive	inactive	inactive	inactive	inactive	inactive	–	–	–	–
COC[C@@]12CC[C@H](OC)[C@]34C([C@H]([C@H](OC)[C@H]13)[C@]1(OC(C)=O)[C@H]3[C@@H](OC(=O)c5ccccc5)[C@](O)(C[C@H]34)[C@H](OC)[C@@H]1O)N(C)C2	inactive	inactive	–	inactive	inactive	inactive	inactive	inactive	inactive	inactive	30	Toxic	4.37	–
CCN1C[C@]2(COC)[C@H](O)C[C@H](OC)[C@]34C1[C@H]([C@H](OC)[C@H]23)[C@]1(O)[C@H]2[C@@H](OC(=O)c3ccccc3)[C@](O)(C[C@H]24)[C@@H](OC)[C@@H]1O	inactive	inactive	70.8	inactive	inactive	inactive	inactive	inactive	inactive	inactive	–	–	–	–
CCN1C[C@]2(COC)CC[C@H](OC)[C@]34C1[C@H]([C@H](O)[C@H]23)[C@]1(OC)[C@H]2[C@@H](OC(=O)c3ccccc3)[C@H](C[C@H]24)[C@@H](OC)[C@@H]1O	inactive	inactive	75.8	inactive	inactive	inactive	inactive	inactive	inactive	inactive	–	–	–	–
COC[C@]12CN(C)C3[C@@H]4[C@H](OC)[C@H]1[C@@]3([C@@H](OC)C[C@H]2O)[C@]1(O)C[C@@]2(O)[C@H](OC(=O)c3ccccc3)[C@@H]1[C@]4(OC)[C@@H](O)[C@@H]2OC (stereo in doubt; 7) [listing 1 of 2 here]	inactive	inactive	–	inactive	inactive	inactive	inactive	inactive	inactive	inactive	–	–	–	–
CCN1C[C@]2(COC)CC[C@H](OC)[C@]34C1[C@H]([C@H](OC)[C@H]23)[C@]1(OC(C)=O)[C@H]2[C@@H](OC(=O)c3ccccc3)[C@H](C[C@H]24)[C@@H](OC)[C@@H]1O	inactive	inactive	–	inactive	inactive	inactive	inactive	inactive	inactive	inactive	–	–	–	–
CCN1C[C@]2(COC)[C@H](O)C[C@H](OC)[C@]34C1[C@H]([C@H](OC)[C@H]23)[C@]1(OC(C)=O)[C@H]2[C@@H](OC(=O)c3ccccc3)[C@](O)(C[C@]24O)[C@@H](OC)[C@@H]1O	inactive	inactive	–	inactive	inactive	inactive	inactive	inactive	inactive	inactive	–	–	–	–
COC[C@@]12CC[C@H](OC)[C@]34C(C([C@H](OC)[C@H]13)[C@]1(OC(C)=O)[C@H]3[C@@H](OC(=O)c5ccccc5)[C@](O)(C[C@H]34)[C@@H](OC)[C@@H]1O)N(C)C2 [HYPACONITINE]	inactive	inactive	–	inactive	inactive	inactive	inactive	inactive	inactive	inactive	36	Toxic	2.65	–
CCN1C[C@]2(COC)CC[C@H](OC)[C@]34C1[C@H]([C@H](OC)[C@H]23)[C@@]1(O)C[C@H](OC)[C@@]2(O)C[C@@H]4[C@@H]1[C@H]2OC(=O)c1ccccc1	inactive	inactive	–	inactive	inactive	inactive	inactive	inactive	inactive	inactive	–	–	–	–
CCN1C[C@]2(COC)CC[C@H](OC)[C@]34C1[C@H]([C@H](O)[C@H]23)[C@]1(O)[C@H]2[C@@H](OC(=O)c3ccccc3)[C@H](C[C@H]24)[C@@H](OC)[C@@H]1O	inactive	inactive	–	inactive	inactive	inactive	inactive	inactive	inactive	inactive	–	–	–	–
CCN1C[C@]2(COC)CC[C@H](OC)[C@]34C1[C@H](C[C@H]23)[C@]1(O)[C@H]2[C@@H](OC(=O)c3ccccc3)[C@H](C[C@H]24)[C@@H](OC)[C@@H]1O	inactive	inactive	–	inactive	inactive	inactive	inactive	inactive	inactive	inactive	–	–	–	–
COC[C@]12CN(C)C3[C@@H]4[C@H](OC)[C@H]1[C@@]3([C@@H](OC)C[C@H]2O)[C@]1(O)C[C@@]2(O)[C@H](OC(=O)c3ccccc3)[C@@H]1[C@]4(OC)[C@@H](O)[C@@H]2OC (stereo in doubt; 7) [listing 2 of 2 here]	–	–	–	–	–	–	–	–	–	–	–	–	–	35
COC[C@]12CN(C)C3[C@@H]4[C@H](OC)[C@H]1[C@@]3([C@@H](OC)C[C@H]2O)[C@]1(O)C[C@@]2(O)[C@H](OC(=O)c3ccccc3)[C@@H]1[C@]4(OC)[C@@H](O)[C@@H]2OC (stereo in doubt; 8)	–	–	–	–	–	–	–	–	–	–	–	–	–	56
